Assay results from ChEMBL document CHEMBL6134784, “Furoxan-piplartine hybrids as effective NO donors and ROS inducers in PC3 cancer cells: design, synthesis, and biological evaluation” (RSC Med Chem, 2024).
pIC50: −log10 of the molar value. Active and inactive are the calls of the source. The rule behind the calls is not given here.

What was measured:
[1] = Cytotoxicity against human PNT2 cells assessed as reduction in cell viability measured after 48 hrs by CCK-8 assay; format: toxicity, cell-based
Method in brief: (§1)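 CCK-8 viability: cells grown in RPMI-1640 with 10% FBS, 1×10^4 per well, attached 24 h, then medium replaced with fresh medium containing a range of compound concentrations for 48 h at 37 °C, 5% CO2. CCK-8 added 3 h, absorbance 450 nm; vehicle control set as 100%. IC50 by nonlinear regression, mean ± SD, at least two experiments in triplicate.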

PC-3 [2] = test: Induction of morphological changes in human PC-3 cells assessed as cell rounding at 0.05 uM measured after 24 hrs in presence of antioxidant N-acetyl-L-cysteine by phase contrast microscopy; format: functional, cell-based
Method in brief: (§2)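 PC3 cells were seeded at 1×10^5 per well in 6-well plates and treated after 24 h, with or without 1 mM N-acetyl-L-cysteine. The same observation field was imaged by phase contrast microscopy at 1, 2, 3, 4 and 24 h. DMSO vehicle served as control.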

PC-3 [3] = test: Cytotoxicity against human PC-3 cells assessed as reduction in cell viability at 0.05 uM measured after 24 hrs in presence of antioxidant N-acetyl-L-cysteine by SRB assay; format: functional, cell-based
Method in brief: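 SRB assay: PC3 seeded 1×10^4 per well, after 24 h exposed 24 h at 37 °C, 5% CO2 with or without 1 mM N-acetyl-L-cysteine; vehicle 0.1% DMSO. Fixed with 15% TCA at 4 °C for 1 h, dried, stained 0.4% sulforhodamine B, dye solubilized in 10 mM Tris, absorbance 540 nm; ANOVA/Tukey.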

[4] = Selectivity index, ratio of IC50 for cytotoxicity against human MCF-10A cells to IC50 for cytotoxicity against human MCF7 cells; format: toxicity, cell-based; conditions: MCF-10A cells versus MCF7 cells, read-out: Ratio IC50
Method in brief: (§3)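 CCK-8 was added for 3 h and A450 read, with vehicle set as 100% viability. IC50 was fitted by nonlinear regression from ≥2 experiments in triplicate. SI = normal-cell IC50 divided by the matched cancer-cell IC50.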

PC-3 [5] = test: Induction of morphological changes in human PC-3 cells assessed as reduction in cell density at 0.05 uM measured after 24 hrs by phase contrast microscopy; format: functional, cell-based; method in brief: as §2
OVCAR-3 = test: Cytotoxicity against human OVCAR-3 cells assessed as reduction in cell viability measured after 48 hrs by CCK-8 assay; format: functional, cell-based; conditions: OVCAR-3, 48 h; method in brief: as §1
PC-3 [6] = test: Cytotoxicity against human PC-3 cells assessed as cell growth inhibition at 0.05 uM measured after 48 hrs in presence of 0.5 to 50 uM NO scavenger carboxy-PTIO by CCK-8 assay; format: functional, cell-based
Method in brief: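 PC3 at 1×10^4 cells per well attached 24 h, pretreated 1 h with carboxy-PTIO (0, 0.50, 3.13, 6.25, 12.50, 25, 50 μM), then compound added for 48 h; washed three times with PBS, growth read by CCK-8 as percent inhibition versus control cells; two experiments in triplicate.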

MCF7 = test: Cytotoxicity against human MCF7 cells assessed as reduction in cell viability measured after 48 hrs by CCK-8 assay; format: functional, cell-based; conditions: MCF7, 48 h; method in brief: as §1
PC-3 [7] = test: Induction of nitric oxide production in human PC-3 cells assessed as nitrite level at 100 uM measured after 12 to 48 hrs by Griess assay; format: functional; conditions: time 12-48 hrs
Method in brief: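 PC3 cells were seeded at 1×10^4 per well and grown 24 h, then moved to serum-free RPMI with 100 μM compound for 12, 24 or 48 h at 37 °C. Supernatant was mixed with 1% sulfanilamide in 2.5% H3PO4 (10 min, dark), then 0.1% NED (10 min, 37 °C), and A540 was read. Nitrite was calculated from a NaNO2 curve (0–100 μM). Controls were DMSO and SNP 100 μM. Data from ≥3 independent experiments in triplicate, mean ± SD.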

PC-3 [8] = test: Induction of apoptosis in human PC-3 cells assessed as effect on BCL2 gene expression at 0.05 uM measured after 3 hrs by qPCR analysis; format: functional, cell-based
Method in brief: (§4)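 Seeded 1×10^5 cells per well in 6-well plates; PC3 treated 3 h. Total RNA extracted, qPCR; each target normalized to reference gene (β-actin) by efficiency-corrected ΔΔCt (Pfaffl) against a control calibrator sample, efficiencies from amplification profiles. Mean ± SEM of four independent experiments.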

PC-3 [9] = test: Cell cycle arrest in human PC-3 cells assessed as reduction in cell accumulation at G0/G1 phase at 0.05 uM measured after 3 hrs by propidium iodide staining based flow cytometry; format: functional
Method in brief: (§5)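 PC3 cells seeded 1×10^5 per well in 6-well plates, exposed 3 h, with or without 1 mM N-acetyl-L-cysteine pretreatment; vehicle 0.1% DMSO. Harvested with trypsin-EDTA, fixed in 75% ethanol in PBS at 4 °C for 30 min, stained 1 h with RNase (1.5 mg mL^-1) and propidium iodide (90 μg mL^-1); DNA content by flow cytometry. Phase fractions compared with control by ANOVA/Tukey.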

[10] = Cytotoxicity against human MCF-10A cells assessed as reduction in cell viability measured after 48 hrs by CCK-8 assay; format: toxicity, cell-based; method in brief: as §1
PC-3 [11] = test: Cell cycle arrest in human PC-3 cells assessed as reduction in cell accumulation at G0/G1 phase in presence of antioxidant N-acetyl-L-cysteine at 0.05 uM measured after 3 hrs by propidium iodide staining based flow cytometry; format: functional; method in brief: as §5
[12] = Selectivity index, ratio of IC50 for cytotoxicity against human PNT2 cells to IC50 for cytotoxicity against human PC-3 cells; format: toxicity, cell-based; conditions: PNT2 cells versus PC-3 cells, read-out: Ratio IC50; method in brief: as §3
PC-3 [13] = test: Cytotoxicity against human PC-3 cells assessed as reduction in cell viability measured after 48 hrs by CCK-8 assay; format: functional, cell-based; conditions: PC-3, 48 h; method in brief: as §1
PC-3 [14] = test: Induction of apoptosis in human PC-3 cells assessed as late apoptotic cells at 0.05 uM measured after 6 hrs by Alexa Fluor 488-annexin V/propidium iodide staining based flow cytometry (reference value: 3.37%); format: functional
PC-3 [15] = test: Induction of morphological changes in human PC-3 cells assessed as reduction in cell density at 0.24 uM measured after 24 hrs in presence of antioxidant N-acetyl-L-cysteine by phase contrast microscopy; format: functional, cell-based; method in brief: as §2
PC-3 [16] = test: Induction of apoptosis in human PC-3 cells assessed as early apoptotic cells at 0.24 uM measured after 6 hrs by Alexa Fluor 488-annexin V/propidium iodide staining based flow cytometry (reference value: 6%); format: functional
PC-3 [17] = test: Induction of apoptosis in human PC-3 cells assessed as effect on BAX gene expression at 0.24 uM measured after 3 hrs by qPCR analysis; format: functional, cell-based; method in brief: as §4
PC-3 [18] = test: Induction of ROS generation in human PC-3 cells at 0.24 uM measured after 30 mins by CellROX reagent based flow cytometry; format: functional, cell-based
Method in brief: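 PC3 seeded 1×10^5 per well in 6-well plates, after 24 h treated together with CellROX green (5 μM final) for 30 min at 37 °C; 0.1% DMSO negative control, 1 mM H2O2 positive control. Cells collected and CellROX-positive fraction measured by flow cytometry.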

PC-3 [19] = test: Induction of apoptosis in human PC-3 cells assessed as effect on BCL2 gene expression at 0.24 uM measured after 3 hrs by qPCR analysis; format: functional, cell-based; method in brief: as §4
PC-3 [20] = test: Cell cycle arrest in human PC-3 cells assessed as up regulation of CDKN1A gene expression at 0.24 uM measured after 3 hrs by qPCR analysis; format: functional, cell-based

| SMILES | IC50 at 48 h [1] [nM] | selectivity ratio [4] | pIC50 (OVCAR-3) | pIC50 (MCF7) | Activity (PC-3 [7]) [µM] | IC50 at 48 h [10] [nM] | selectivity ratio [12] | pIC50 (PC-3 [13]) | further results |
| --- | --- | --- | --- | --- | --- | --- | --- | --- | --- |
| COc1cc(/C=C/C(=O)N2CCC=CC2=O)cc(OC)c1OCCCCCCCCCCCCOc1no[n+]([O-])c1S(=O)(=O)c1ccccc1 | 14100 | 15.7 | 6.92 | 5.10 | 23.5 | 123000 | 285 | 7.30 | Activity (PC-3 [2]): inactive; Activity (PC-3 [3]): inactive; Activity (PC-3 [5]): Active; growth inhibition (GI) (PC-3 [6]): inactive; Activity (PC-3 [8]): inactive; Activity (PC-3 [9]): Active; Significant Reduction Observed; Activity (PC-3 [11]): Active; Activity (PC-3 [14]): 81.12% |
| COc1cc(/C=C/C(=O)N2CCC=CC2=O)cc(OC)c1OCCCOc1no[n+]([O-])c1S(=O)(=O)c1ccccc1 | 17800 | 3 | 6.40 | 5.92 | 23.5 | 3500 | 75.5 | 6.62 | Activity (PC-3 [15]): inactive; Activity (PC-3 [16]): 9.17%; Activity (PC-3 [17]): inactive; Activity (PC-3 [18]): Active; Activity (PC-3 [19]): inactive; Activity (PC-3 [20]): Active |
